Assay results published in ChEMBL document CHEMBL1926509, “Discovery of pyrazolo[1,5-a]pyridines as p110α-selective PI3 kinase inhibitors” (Bioorg Med Chem, 2012).

How the values were obtained:
Mus musculus [1] = experiment: Toxicity in human HCT116 cells xenografted Rag1 knockout mouse assessed as mortality at 20 mg/kg, ip qd for 14 days; type: organism-based, HCT-116; design: dose 20 mg/kg, route intraperitoneal; details: in vivo, 336 h
Outline: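 Age-matched specific pathogen-free female Rag1-/- mice bearing subcutaneous HCT-116 tumours (5 × 10⁶ cells inoculated in PBS), n = 7 per group. Drug given ip at 20 mg/kg once daily for 14 days in 7.5% DMSO/42.5% PEG-400/20% 2-hydroxypropyl-β-cyclodextrin/30% water; controls received vehicle alone. Bodyweight recorded daily; mice culled when weight loss exceeded 20% of starting weight.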

Mus musculus [2] = experiment: Toxicity in human HCT116 cells xenografted Rag1 knockout mouse assessed as body weight loss at 20 mg/kg, ip qd measured up to day 10; type: organism-based, HCT-116; design: dose 20 mg/kg, route intraperitoneal; details: in vivo
Outline: (§1)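 Female specific-pathogen-free Rag1−/− mice carrying subcutaneous HCT-116 tumours, given 20 mg/kg ip daily for 14 days in a DMSO/PEG-400/hydroxypropyl-β-cyclodextrin/water vehicle; controls received vehicle; n = 7 per group. Bodyweight recorded daily; mice culled if loss exceeded 20% of starting weight.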

HCT-116 = experiment: Antitumor activity against human HCT116 cells xenografted in Rag1 knockout mouse assessed as tumor growth inhibition at 20 mg/kg, ip qd for 14 days relative to untreated control; type: functional; details: HCT-116, ip, 336 h, route intraperitoneal, read-out: GI
Outline: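 Female specific-pathogen-free Rag1−/− mice, age-matched, inoculated subcutaneously with 5×10⁶ HCT-116 cells in PBS. Dosed ip at 20 mg/kg q.d. for 14 days in 7.5% DMSO/42.5% PEG-400/20% hydroxypropyl-β-cyclodextrin/30% water; controls received vehicle only; n = 7 per group. Tumour volume measured three times weekly; 1-way ANOVA with Holm-Sidak comparison at study end.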

Mus musculus [3] = experiment: Toxicity in human HCT116 cells xenografted Rag1 knockout mouse assessed as body weight loss at 20 mg/kg, ip qd measured after 10 days relative to untreated control; type: organism-based, HCT-116; design: dose 20 mg/kg, route intraperitoneal; details: in vivo, 240 h; outline: as §1

Cc1ccc([N+](=O)[O-])cc1S(=O)(=O)N(C)/N=C/c1cnc2ccc(Br)cn12
Activity (Mus musculus [1]): Non-toxic | Activity (Mus musculus [2]): Non-toxic | inhibition in vivo at 20 mg/kg (HCT-116): 23.2% | Activity (Mus musculus [3]): 15%
